Data set [1] in a line: Stability in presence of DPP4 assessed as peptide degradation after 24 hrs by HPLC. Type of data set: ADME. The essentials: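 Peptides (10 μM) incubated with DPP IV (20 units/L, activity calibrated on Gly-Pro-p-nitroanilide at 410 nm) in 50 mM Tris·HCl, 1 mM EDTA, pH 7.6, 37 °C, sampled over 200 min and up to 24 h. Samples were quenched in 0.2% TFA and run on C18 RP-HPLC (CH3CN/H2O/0.1% TFA, 230 nm). First-order k was fitted from ln[A] versus time, and fragments were identified by ESI-MS.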

For another data set, the species on record is Mus musculus. Nature of the data set: Toxicity in C57BL/6 mouse assessed as effect on body weight after 5 days. Format: organism-based. The settings on record: in vivo, 120 h.

Here are results for seven compounds from ChEMBL document CHEMBL1152280 (J Med Chem, 2008).

Where a SMILES comes first, the peptide text is derived from it. [ ]: non-standard residue; d: D form. Leu(5,5,5,5',5',5'-F6) = N[C@@H](CC(C(F)(F)F)C(F)(F)F)C(=O)O

With `CC[C@H](C)[C@H](NC(=O)[C@H](Cc1ccccc1)NC(=O)[C@H](CCC(=O)O)NC(=O)[C@H](CCCCN)NC(=O)[C@H](C)NC(=O)[C@H](C)NC(=O)[C@H](CCC(N)=O)NC(=O)CNC(=O)[C@H](CCC(=O)O)NC(=O)[C@H](CC(C)C)NC(=O)[C@H](Cc1ccc(O)cc1)NC(=O)[C@H](CO)NC(=O)[C@H](CO)NC(=O)[C@@H](NC(=O)[C@H](CC(=O)O)NC(=O)[C@H](CO)NC(=O)[C@@H](NC(=O)[C@H](Cc1ccccc1)NC(=O)[C@@H](NC(=O)CNC(=O)[C@H](CC(C(F)(F)F)C(F)(F)F)NC(=O)[C@H](CC(C(F)(F)F)C(F)(F)F)NC(=O)[C@@H](N)Cc1cnc[nH]1)[C@@H](C)O)[C@@H](C)O)C(C)C)C(=O)N[C@@H](C)C(=O)N[C@@H](Cc1c[nH]c2ccccc12)C(=O)N[C@@H](CC(C)C)C(=O)N[C@H](C(=O)N[C@@H](CCCCN)C(=O)NCC(=O)N[C@@H](CCCNC(=N)N)C(N)=O)C(C)C`, in data set [1], the Stability entry is “Stable”. Also, the Activity entry in the data set listed under Mus musculus is reported as “Non-toxic”.

Take `CC[C@H](C)[C@H](NC(=O)[C@H](CC(C(F)(F)F)C(F)(F)F)NC(=O)[C@H](CCC(=O)O)NC(=O)[C@H](CCCCN)NC(=O)[C@H](C)NC(=O)[C@H](C)NC(=O)[C@H](CCC(N)=O)NC(=O)CNC(=O)[C@H](CCC(=O)O)NC(=O)[C@H](CC(C)C)NC(=O)[C@H](Cc1ccc(O)cc1)NC(=O)[C@H](CO)NC(=O)[C@H](CO)NC(=O)[C@@H](NC(=O)[C@H](CC(=O)O)NC(=O)[C@H](CO)NC(=O)[C@@H](NC(=O)[C@H](Cc1ccccc1)NC(=O)[C@@H](NC(=O)CNC(=O)[C@H](CCC(=O)O)NC(=O)[C@H](C)NC(=O)[C@@H](N)Cc1cnc[nH]1)[C@@H](C)O)[C@@H](C)O)C(C)C)C(=O)N[C@@H](C)C(=O)N[C@@H](Cc1c[nH]c2ccccc12)C(=O)N[C@@H](CC(C)C)C(=O)N[C@H](C(=O)N[C@@H](CCCCN)C(=O)NCC(=O)N[C@@H](CCCN=C(N)N)C(=O)O)C(C)C`: the Activity result in the data set listed under Mus musculus is recorded as “Non-toxic”.

In the case of `CC(C)C[C@H](NC(=O)[C@H](Cc1ccc(O)cc1)NC(=O)[C@H](CO)NC(=O)[C@H](CO)NC(=O)[C@@H](NC(=O)[C@H](CC(=O)O)NC(=O)[C@H](CO)NC(=O)[C@@H](NC(=O)[C@H](Cc1ccccc1)NC(=O)[C@@H](NC(=O)CNC(=O)[C@H](CCC(=O)O)NC(=O)[C@H](C)NC(=O)[C@@H](N)Cc1cnc[nH]1)[C@@H](C)O)[C@@H](C)O)C(C)C)C(=O)N[C@@H](CCC(=O)O)C(=O)NCC(=O)N[C@@H](CCC(N)=O)C(=O)N[C@@H](C)C(=O)N[C@@H](C)C(=O)N[C@@H](CCCCN)C(=O)N[C@@H](CCC(=O)O)C(=O)N[C@@H](Cc1ccccc1)C(=O)N[C@@H](CC(C(F)(F)F)C(F)(F)F)C(=O)N[C@@H](C)C(=O)N[C@@H](Cc1c[nH]c2ccccc12)C(=O)N[C@@H](CC(C)C)C(=O)N[C@H](C(=O)N[C@@H](CCCCN)C(=O)NCC(=O)N[C@@H](CCCNC(=N)N)C(N)=O)C(C)C`, the Activity entry in the data set filed under Mus musculus is given as “Non-toxic”.

Turning to `CC[C@H](C)[C@H](NC(=O)[C@H](Cc1ccccc1)NC(=O)[C@H](CCC(=O)O)NC(=O)[C@H](CCCCN)NC(=O)[C@H](C)NC(=O)[C@H](C)NC(=O)[C@H](CCC(N)=O)NC(=O)CNC(=O)[C@H](CCC(=O)O)NC(=O)[C@H](CC(C)C)NC(=O)[C@H](Cc1ccc(O)cc1)NC(=O)[C@H](CO)NC(=O)[C@H](CO)NC(=O)[C@@H](NC(=O)[C@H](CC(=O)O)NC(=O)[C@H](CO)NC(=O)[C@@H](NC(=O)[C@H](Cc1ccccc1)NC(=O)[C@@H](NC(=O)CNC(=O)[C@H](CCC(=O)O)NC(=O)[C@H](CC(C(F)(F)F)C(F)(F)F)NC(=O)[C@@H](N)Cc1cnc[nH]1)[C@@H](C)O)[C@@H](C)O)C(C)C)C(=O)N[C@@H](C)C(=O)N[C@@H](Cc1c[nH]c2ccccc12)C(=O)N[C@@H](CC(C)C)C(=O)N[C@H](C(=O)N[C@@H](CCCCN)C(=O)NCC(=O)N[C@@H](CCCNC(=N)N)C(N)=O)C(C)C`, the Stability result in data set [1] is listed as “Stable”. Also, the Activity result in the data set listed under Mus musculus is given as “Non-toxic”.

For `CC[C@H](C)[C@H](NC(=O)[C@H](Cc1ccccc1)NC(=O)[C@H](CCC(=O)O)NC(=O)[C@H](CCCCN)NC(=O)[C@H](C)NC(=O)[C@H](C)NC(=O)[C@H](CCC(N)=O)NC(=O)CNC(=O)[C@H](CCC(=O)O)NC(=O)[C@H](CC(C)C)NC(=O)[C@H](Cc1ccc(O)cc1)NC(=O)[C@H](CO)NC(=O)[C@H](CO)NC(=O)[C@@H](NC(=O)[C@H](CC(=O)O)NC(=O)[C@H](CO)NC(=O)[C@@H](NC(=O)[C@H](Cc1ccccc1)NC(=O)[C@@H](NC(=O)CNC(=O)[C@H](CCC(=O)O)NC(=O)[C@H](C)NC(=O)[C@@H](N)Cc1cnc[nH]1)[C@@H](C)O)[C@@H](C)O)C(C)C)C(=O)N[C@@H](C)C(=O)N[C@@H](Cc1c[nH]c2ccccc12)C(=O)N[C@@H](CC(C(F)(F)F)C(F)(F)F)C(=O)N[C@H](C(=O)N[C@@H](CCCCN)C(=O)NCC(=O)N[C@@H](CCCNC(=N)N)C(N)=O)C(C)C`, in the data set listed under Mus musculus, the Activity entry is on record as “Non-toxic”.

Regarding `CC[C@H](C)[C@H](NC(=O)[C@H](Cc1ccccc1)NC(=O)[C@H](CCC(=O)O)NC(=O)[C@H](CCCCN)NC(=O)[C@H](C)NC(=O)[C@H](C)NC(=O)[C@H](CCC(N)=O)NC(=O)CNC(=O)[C@H](CCC(=O)O)NC(=O)[C@H](CC(C)C)NC(=O)[C@H](Cc1ccc(O)cc1)NC(=O)[C@H](CO)NC(=O)[C@H](CO)NC(=O)[C@@H](NC(=O)[C@H](CC(=O)O)NC(=O)[C@H](CO)NC(=O)[C@@H](NC(=O)[C@H](Cc1ccccc1)NC(=O)[C@@H](NC(=O)[C@H](CC(C(F)(F)F)C(F)(F)F)NC(=O)[C@H](CCC(=O)O)NC(=O)[C@H](C)NC(=O)[C@@H](N)Cc1cnc[nH]1)[C@@H](C)O)[C@@H](C)O)C(C)C)C(=O)N[C@@H](C)C(=O)N[C@@H](Cc1c[nH]c2ccccc12)C(=O)N[C@@H](CC(C)C)C(=O)N[C@H](C(=O)N[C@@H](CCCCN)C(=O)NCC(=O)N[C@@H](CCCN=C(N)N)C(N)=O)C(C)C`, the Activity result in the data set listed under Mus musculus is recorded as “Non-toxic”.

Regarding `CC[C@H](C)[C@H](NC(=O)[C@H](Cc1ccccc1)NC(=O)[C@H](CCC(=O)O)NC(=O)[C@H](CCCCN)NC(=O)[C@H](C)NC(=O)[C@H](C)NC(=O)[C@H](CCC(N)=O)NC(=O)CNC(=O)[C@H](CCC(=O)O)NC(=O)CNC(=O)[C@H](CC(C)C)NC(=O)[C@H](Cc1ccc(O)cc1)NC(=O)[C@H](CO)NC(=O)[C@H](CO)NC(=O)[C@@H](NC(=O)[C@H](CC(=O)O)NC(=O)[C@H](CO)NC(=O)[C@@H](NC(=O)[C@H](Cc1ccccc1)NC(=O)[C@@H](NC(=O)CNC(=O)[C@H](CC(C(F)(F)F)C(F)(F)F)NC(=O)[C@H](C)NC(=O)[C@@H](N)Cc1cnc[nH]1)[C@@H](C)O)[C@@H](C)O)C(C)C)C(=O)N[C@@H](C)C(=O)N[C@@H](Cc1c[nH]c2ccccc12)C(=O)N[C@@H](CC(C)C)C(=O)N[C@H](C(=O)N[C@@H](CCCCN)C(=O)NCC(=O)N[C@@H](CCCNC(=N)N)C(N)=O)C(C)C` (H-HA[Leu(5,5,5,5',5',5'-F6)]GTFTSDVSSYLGEGQAAKEFIAWLVKGR-NH2), the Activity result in the data set filed under Mus musculus was “Non-toxic”.
